The results in this text go back to the RNAGym collection of RNA variant scans (doi:10.1038/nmeth.2970).

In general, Kd refers to the constant that tells how readily two partners part at equilibrium.

Sequences and labels used below:
B1: GFP aptamer (parent)
chain: GCUUCUGGACUGCGAUGGGAGCACGAAACGUCGUGGCGCAAUUGGGUGGGGAAAGUCCUUAAAAGAGGGCCACCACAGAAGC

In this series the parent is B1. In words: HiTS-RAP. As to conditions: with EGFP. Summed up:
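Aptamer DNA templates carrying a T7 promoter and ter site were sequenced on an Illumina GAIIx flowcell, then transcribed in situ by T7 RNA polymerase and halted by GST-Tus (30 minutes, 37°C). Clusters were imaged after 30-minute room-temperature equilibration with EGFP-mOrange at 0.04 nM to 625 nM in fivefold steps. Intensities were decay-corrected, normalised to sequencing intensity and averaged per sequence. Kd came from weighted Hill fits per lane, geometrically averaged over three lanes, with non-rising sequences set to 125 nM.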
Take GCUUCUGGACUGCGAUGGGAGCACGAAACGUCGUGGCGCGAUUGGGUGGGGAAAGUCCUUAAAAGAGGGCCACCACAGAAGC [A40G]: the Kd was 4.95 nM. As for GCUUCUGGACUGCGAUGGGAGCACGAAACGUCGUGGCGCCAUUGGGUGGGGAAAGUCCUUAAAAGAGGGCCACCACAGAAGC [A40C], the Kd is at least 125 nM.

Take GCUUCUGGACUGCGAUGGGAGCACGAAACGUCGUGGCGCAAUUGGGUGGGGAAAGGCCUUAAAAGAGGGCCACCACAGAAGC [U56G]: the Kd stood at 3.15 nM. As to GCUUCUGGACUGCGAUGGGAGCACGAAACGUCGUGGCGCAAUUGGGUGGGGAAAGACCUUAAAAGAGGGCCACCACAGAAGC [U56A], the Kd was at least 125 nM.

As to GCUUCUGGACUGCGAUGGGAGCACGAAACGUCGUGGCGCAAUUGGGUGGGGAAAGCCCUUAAAAGAGGGCCACCACAGAAGC [U56C], the Kd is at least 125 nM. Take GCUUCUGGACUGCGAUGGGAGCACGAAACGUCGUGGCGCAAUUGGGGGGGGAAAGUCCUUAAAAGAGGGCCACCACAGAAGC [U47G]: the Kd worked out at 5.28 nM.

GCUUCUGGACUGCGAUGGGAGCACGAAACGUCGUGGCGCAAUUGGGCGGGGAAAGUCCUUAAAAGAGGGCCACCACAGAAGC [U47C]: the Kd was found to be 8.1 nM.

Turning to GCUUCUGGACUGCGAUGGGAGCACGAAACGUCGUGGCGCAAUUGGGAGGGGAAAGUCCUUAAAAGAGGGCCACCACAGAAGC [U47A], the Kd worked out at 8.14 nM. Consider GCUUCUGGACUGCGAUGGGAGCACGAAACGUCGUGGCGCAAUUGGGUGGAGAAAGUCCUUAAAAGAGGGCCACCACAGAAGC [G50A], for which the Kd turned out to be 68 nM.

Turning to GCUUCUGGACUGCGAUGGGAGCACGAAACGUCGUGGCGCAAUUGGGUGGCGAAAGUCCUUAAAAGAGGGCCACCACAGAAGC [G50C], the Kd was found to be 67.7 nM. With GCUUCUGGACUGCGAUGGGAGCACGAAACGUCGUGGCGCAAUUGGGUGGUGAAAGUCCUUAAAAGAGGGCCACCACAGAAGC [G50U], the Kd stood at 12.3 nM. To GCUUCUGGACUGCGAUGGGAGCACGAAACGUCGUGGCGCAAUUGGGUGGGGAAAGUACUUAAAAGAGGGCCACCACAGAAGC [C57A] belongs at least 125 nM; to GCUUCUGGACUGCGAUGGGAGCACGAAACGUCGUGGCGCAAUUGGGUGGGGAAAGUGCUUAAAAGAGGGCCACCACAGAAGC [C57G], at least 125 nM; to GCUUCUGGACUGCGAUGGGAGCACGAAACGUCGUGGCGCAAUUGGGUGGGGAAAGUUCUUAAAAGAGGGCCACCACAGAAGC [C57U], at least 125 nM. Take GCUUCUGGACUGCGAUGGGAGCACGAAACGUCGUGGCGCAGUUGGGUGGGGAAAGUCCUUAAAAGAGGGCCACUACAGAAGC [A41G C74U]: the Kd was 5.07 nM. As to GCUUCUGGACUGCGAUGGGAGCACGAAACGUCGUGGCGCAAUUGGGUGGGGAAACUCCUUAAAAGAGGGCCACCACAGAAGC [G55C], the Kd was 50.8 nM. Turning to GCUUCUGGACUGCGAUGGGAGCACGAAACGUCGUGGCGCAAUUGGGUGGGGAAAAUCCUUAAAAGAGGGCCACCACAGAAGC [G55A], the Kd was at least 125 nM. On to GCUUCUGGACUGCGAUGGGAGCACGAAACGUCGUGGCGCAAUUGGGUGGGGAAAUUCCUUAAAAGAGGGCCACCACAGAAGC [G55U], for which the Kd was found to be 9.31 nM. As for GCUUCUGGACUGCGAUGGGAGCACGAAACGUCGUGGCGCAAUUGGGUGGGGCAAGUCCUUAAAAGAGGGCCACCACAGAAGC [A52C], the Kd was found to be 43.6 nM.

Turning to GCUUCUGGACUGCGAUGGGAGCACGAAACGUCGUGGCGCAAUUGGGUGGGGGAAGUCCUUAAAAGAGGGCCACCACAGAAGC [A52G], the Kd was 12.3 nM. Turning to GCUUCUGGACUGCGAUGGGAGCACGAAACGUCGUGGCGCAAUUGGGUGGGGUAAGUCCUUAAAAGAGGGCCACCACAGAAGC [A52U], the Kd was at least 125 nM.

For GCUUCUGGACUGCGAUGGGAGCACGAAACGUCGUGGCGCAAUUGGGUGGGGAAGGUCCUUAAAAGAGGGCCACCACAGAAGC [A54G], the Kd amounted to 65.4 nM.

Take GCUUCUGGACUGCGAUGGGAGCACGAAACGUCGUGGCGCAAUUGGGUGGGGAAUGUCCUUAAAAGAGGGCCACCACAGAAGC [A54U]: the Kd was at least 125 nM. Take GCUUCUGGACUGCGAUGGGAGCACGAAACGUCGUGGCGCAAUUGGGUGGGGAACGUCCUUAAAAGAGGGCCACCACAGAAGC [A54C]: the Kd was at least 125 nM. Consider GCUUCUGGACUGCGAUGGGAGCACGAAACGUCGUGGCGCAGUUGGGUGGGGAAAGUCCUUAAAAGAGGGCCACCACGGAAGC [A41G A77G], for which the Kd was determined as 7.24 nM. On to GCUUCUGGACUGCGAUGGGAGCACGAAACGUCGUGGCGCAAUCGGGUGGGGAAAGUCCUUAAAAGAGGGCCACCACAGAAGC [U43C], for which the Kd stood at 4.76 nM. Take GCUUCUGGACUGCGAUGGGAGCACGAAACGUCGUGGCGCAAUAGGGUGGGGAAAGUCCUUAAAAGAGGGCCACCACAGAAGC [U43A]: the Kd was 5.22 nM. For GCUUCUGGACUGCGAUGGGAGCACGAAACGUCGUGGCGCAAUGGGGUGGGGAAAGUCCUUAAAAGAGGGCCACCACAGAAGC [U43G], the Kd was 19.5 nM. GCUUCUGGACUGCGAUGGGAGCACGAAACGUCGUGGCGCAAUUGGGCGGGGAAAGUCUUUAAAAGAGGGCCACCACAGAAGC [U47C C58U]: the Kd worked out at 2.94 nM. On to GCUUCUGGACUGCGAUGGGAGCACGAAACGUCGUGGCGCGAUUGGGUGGGGAAAGUCCUUAAAAGAGGGCCAUCACAGAAGC [A40G C73U], for which the Kd was determined as 4.47 nM. On to GCUUCUGGACUGCGAUGGGAGCACGAAACGUCGUGGCGCAAUUGGGCGGGGAAAGUCCUUAAAAGAGGGCCAUCACAGAAGC [U47C C73U], for which the Kd was 44.3 nM. Consider GCUUCUGGACUGCGAUGGGAGCACGAAACGUCGUGGCGCAAUUGGGUGGGCAAAGUCCUUAAAAGAGGGCCACCACAGAAGC [G51C], for which the Kd was at least 125 nM. In the case of GCUUCUGGACUGCGAUGGGAGCACGAAACGUCGUGGCGCAAUUGGGUGGGAAAAGUCCUUAAAAGAGGGCCACCACAGAAGC [G51A], the Kd stood at 8.55 nM. For GCUUCUGGACUGCGAUGGGAGCACGAAACGUCGUGGCGCAAUUGGGUGGGUAAAGUCCUUAAAAGAGGGCCACCACAGAAGC [G51U], the Kd was determined as 28.8 nM.
